≈ marks a conversion by molar mass, not a printed value.
How the values were obtained:
Assay type in all cases: functional
Staphylococcus aureus [1] = experiment: Antibacterial activity against Staphylococcus aureus by two fold serial microbroth dilution method
In short: (§1)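 Two-fold serial dilution in microdilution plates (micro broth dilution) following CLSI. Panel includes clinical drug-resistant isolates and ATCC reference strains. Clinical drugs were run as positive controls.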

Staphylococcus aureus [2] = experiment: Antibacterial activity against Staphylococcus aureus ATCC 25923 by two fold serial microbroth dilution method; in short: as §1
Enterococcus faecalis = experiment: Antibacterial activity against Enterococcus faecalis by two fold serial microbroth dilution method; in short: as §1
Escherichia coli [3] = experiment: Antibacterial activity against Escherichia coli by two fold serial microbroth dilution method; in short: as §1
Klebsiella pneumoniae = experiment: Antibacterial activity against Klebsiella pneumoniae by two fold serial microbroth dilution method; in short: as §1
Staphylococcus aureus [4] = experiment: Antibacterial activity against Staphylococcus aureus ATCC 29213 by two fold serial microbroth dilution method; in short: as §1
Pseudomonas aeruginosa [5] = experiment: Antibacterial activity against Pseudomonas aeruginosa ATCC 27853 by two fold serial microbroth dilution method; in short: as §1
Acinetobacter baumannii = experiment: Antibacterial activity against Acinetobacter baumannii by two fold serial microbroth dilution method; in short: as §1
Staphylococcus aureus [6] = experiment: Antibacterial activity against methicillin-resistant Staphylococcus aureus by two fold serial microbroth dilution method
In short: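 Two-fold serial microbroth dilution in microdilution plates, run per CLSI, with clinical antibacterial drugs as positive controls. The MRSA strain was a drug-resistant clinical isolate from infected patients. MIC (μg/mL) was read as the lowest concentration giving complete inhibition of visible bacterial growth.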

Escherichia coli [7] = experiment: Antibacterial activity against Escherichia coli ATCC 25922 by two fold serial microbroth dilution method; in short: as §1
Pseudomonas aeruginosa [8] = experiment: Antibacterial activity against Pseudomonas aeruginosa by two fold serial microbroth dilution method; in short: as §1
Candida albicans = experiment: Antifungal activity against Candida albicans by two fold serial microbroth dilution method
In short: (§2)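 Antifungal MIC by two-fold serial dilution following CLSI, with a clinical drug as positive control. Panel includes clinical drug-resistant fungal isolates.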

Aspergillus fumigatus = experiment: Antifungal activity against Aspergillus fumigatus by two fold serial microbroth dilution method; in short: as §2
Candida tropicalis = experiment: Antifungal activity against Candida tropicalis by two fold serial microbroth dilution method; in short: as §2

Compound | MIC (Staphylococcus aureus [1]) [µg/mL] | MIC (Staphylococcus aureus [2]) [µg/mL] | MIC (Enterococcus faecalis) [µg/mL] | MIC (Escherichia coli [3]) [µg/mL] | MIC (Klebsiella pneumoniae) [µg/mL] | MIC (Staphylococcus aureus [4]) [µg/mL] | MIC (Pseudomonas aeruginosa [5]) [µg/mL] | MIC (Acinetobacter baumannii) [µg/mL] | MIC (Staphylococcus aureus [6]) [µg/mL] | MIC (Escherichia coli [7]) [µg/mL] | MIC (Pseudomonas aeruginosa [8]) [µg/mL] | MIC (Candida albicans) [µg/mL] | MIC (Aspergillus fumigatus) [µg/mL] | MIC (Candida tropicalis) [µg/mL]
Cc1ncc([N+](=O)[O-])n1-c1ccnc(NS(=O)(=O)c2ccc(N)cc2)n1 | 128 (≈ 341 µM) | 128 (≈ 341 µM) | 128 (≈ 341 µM) | 128 (≈ 341 µM) | 64 (≈ 170 µM) | 128 (≈ 341 µM) | 128 (≈ 341 µM) | 64 (≈ 170 µM) | 64 (≈ 170 µM) | 256 (≈ 682 µM) | 256 (≈ 682 µM) | – | – | –
Cc1ccc2c(ccn2-c2ccnc(NS(=O)(=O)c3ccc(N)cc3)n2)c1 | 16 (≈ 42.2 µM) | 4 (≈ 10.5 µM) | 8 (≈ 21.1 µM) | 8 (≈ 21.1 µM) | 8 (≈ 21.1 µM) | 16 (≈ 42.2 µM) | 4 (≈ 10.5 µM) | 64 (≈ 169 µM) | 4 (≈ 10.5 µM) | 32 (≈ 84.3 µM) | 4 (≈ 10.5 µM) | 2 to 8 (≈ 5.27 to 21.1 µM) | 2 to 8 (≈ 5.27 to 21.1 µM) | 2 to 8 (≈ 5.27 to 21.1 µM)
Nc1ccc(S(=O)(=O)Nc2nccc(-n3ccc4cc([N+](=O)[O-])ccc43)n2)cc1 | 32 (≈ 78 µM) | 4 (≈ 9.75 µM) | 8 (≈ 19.5 µM) | 8 (≈ 19.5 µM) | 32 (≈ 78 µM) | 64 (≈ 156 µM) | 8 (≈ 19.5 µM) | 128 (≈ 312 µM) | 16 (≈ 39 µM) | 128 (≈ 312 µM) | 16 (≈ 39 µM) | 2 to 8 (≈ 4.87 to 19.5 µM) | 2 to 8 (≈ 4.87 to 19.5 µM) | 2 to 8 (≈ 4.87 to 19.5 µM)
Cc1cc2ncn(-c3ccnc(NS(=O)(=O)c4ccc(N)cc4)n3)c2cc1C | 256 (≈ 649 µM) | 256 (≈ 649 µM) | 256 (≈ 649 µM) | 256 (≈ 649 µM) | 256 (≈ 649 µM) | 128 (≈ 324 µM) | 128 (≈ 324 µM) | 128 (≈ 324 µM) | 64 (≈ 162 µM) | 512 (≈ 1300 µM) | 256 (≈ 649 µM) | – | – | –
Nc1ccc(S(=O)(=O)Nc2nccc(-n3cnc4ccccc43)n2)cc1 | 256 (≈ 699 µM) | 512 (≈ 1400 µM) | 256 (≈ 699 µM) | 128 (≈ 349 µM) | 256 (≈ 699 µM) | 256 (≈ 699 µM) | 256 (≈ 699 µM) | 512 (≈ 1400 µM) | 8 (≈ 21.8 µM) | 256 (≈ 699 µM) | 512 (≈ 1400 µM) | – | – | –
CC(C)c1nccn1-c1ccnc(NS(=O)(=O)c2ccc(N)cc2)n1 | 256 (≈ 714 µM) | 256 (≈ 714 µM) | 128 (≈ 357 µM) | 64 (≈ 179 µM) | 256 (≈ 714 µM) | 32 (≈ 89.3 µM) | 32 (≈ 89.3 µM) | 64 (≈ 179 µM) | 32 (≈ 89.3 µM) | 128 (≈ 357 µM) | 128 (≈ 357 µM) | – | – | –
Nc1ccc(S(=O)(=O)Nc2nccc(-n3ccc4cc(Br)ccc43)n2)cc1 | 64 (≈ 144 µM) | 2 (≈ 4.5 µM) | 4 (≈ 9 µM) | 4 (≈ 9 µM) | 32 (≈ 72 µM) | 16 (≈ 36 µM) | 4 (≈ 9 µM) | 128 (≈ 288 µM) | 4 (≈ 9 µM) | 2 (≈ 4.5 µM) | 4 (≈ 9 µM) | 2 to 8 (≈ 4.5 to 18 µM) | 2 to 8 (≈ 4.5 to 18 µM) | 2 to 8 (≈ 4.5 to 18 µM)

Reference: ChEMBL document CHEMBL4627266, “Design and biological evaluation of a novel type of potential multi-targeting antimicrobial sulfanilamide hybrids in combination of pyrimidine and azoles” (Bioorg Med Chem Lett, 2020)
